Published values gathered from unrelated publications.
Lines come from different studies, so protocols differ.
Target: Tyrosine-protein kinase BTK (BTK, Homo sapiens, UniProt Q06187)

SMILES | read-out | action | technique | tested at | measurement | value
C#Cc1n[nH]c2c(-c3cn(C(C)c4ccccn4)c(=O)[nH]c3=O)cc(F)cc12 (centres unmarked) | enzyme activity | inhibitor |  | 1 µM | inhibition | 1.7%
Cn1cncc1[C@@](O)(COc1ccc(C#N)cc1-c1ccc(OC(F)(F)F)cc1)c1ccc(C#N)cc1 | cell-free assay |  | competition with immobilised ligand | 1 µM | remaining binding | 82%
Cc1nn(C)cc1-c1nc2c(N3CCN(Cc4ccc(Cl)cc4)CC3)c(Cl)cnc2[nH]1 | binding |  | competition with immobilised ligand | 1 µM | remaining binding | 100%
N#CC1(c2ccccn2)CCN(Cc2cc(C(=O)O)c(=O)n3ccccc23)CC1 | cell-free assay |  | competition with immobilised ligand | 1 µM | remaining binding | 100%
O=c1[nH]c2ccccc2n1C1CCN(Cc2ccc(-c3[nH]c4cc5ncnc5cc4nc3-c3ccccc3)cc2)CC1 | cell-free assay |  |  | 0.5 µM | remaining signal | 98.4%
COc1ncccc1-c1cnn2ccc(N3CCN(C(=O)OC(C)C)CC3)nc12 | binding |  | competition with immobilised ligand | 1 µM | remaining binding | 68%
CC(C)(C)c1cc(C=C(C#N)C#N)cc(Br)c1O | enzyme activity | inhibitor |  | 0.5 µM | remaining activity | 101%
Nc1ncc(-c2nc(N3CCOCC3)nc(N3CCOCC3)n2)c(C(F)F)n1 | binding |  | competition with immobilised ligand | 10 µM | remaining binding | 26%
